The record followed here is ChEMBL document CHEMBL3763087, “Picrajavanicins A-G, Quassinoids from Picrasma javanica Collected in Myanmar” (J Nat Prod, 2015).

What all share (type): functional, cell-based
The subject of one test is A549. Briefly: Antiproliferative activity against human A549 cells after 72 hrs by WST-8 assay. The following applies: A549, 72 h. An outline of the steps:
(§1)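 The procedure follows an earlier report. Human A549 lung adenocarcinoma and HeLa cervix adenocarcinoma lines came from RCB; PANC-1 pancreatic epithelioid carcinoma, PSN-1 pancreatic adenocarcinoma and MDA-MB-231 breast adenocarcinoma came from ATCC. All were maintained in-house and grown in 96-well plates. Cell absorbance was read on a microplate reader and IC50 derived. 5-Fluorouracil served as positive control.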
For orientation: Formazan colour is commonly taken as a measure of viable cells.

The test system of another test is HeLa. Briefly: Antiproliferative activity against human HeLa cells after 72 hrs by WST-8 assay. Put shortly:
as §1

Test [1] is described as follows: Antiproliferative activity against human PANC1 cells after 72 hrs by WST-8 assay. The following applies: PANC-1, 72 h. An outline of the steps: as §1
A further test has as its system PSN1. Briefly: Antiproliferative activity against human PSN1 cells after 72 hrs by WST-8 assay. The note with it: PSN1, 72 h. Put shortly:
as §1

Another test relates to MDA-MB-231. The test can be described thus: Antiproliferative activity against human MDA-MB-231 cells after 72 hrs by WST-8 assay. The following applies: MDA-MB-231, 72 h. Put shortly: as §1

By IC50 is commonly meant the concentration needed to halve the response being measured. Lower therefore signals higher potency. Take `COC1=C(C)[C@@H]2CC(=O)O[C@@H]3C[C@H]4CC[C@H](OC)C(=O)[C@]4(C)[C@@H](C1=O)[C@@]32C`: the IC50 (with A549; in the test with HeLa; in test [1]; with PSN1; in the test on MDA-MB-231) was greater than 10 µM in each case.
On to `COC1=CC[C@@H]2C[C@H]3OC(=O)C[C@H]4C(C)=C(OC)C(=O)[C@H]([C@@]2(C)C1=O)[C@@]34C`, for which the IC50 (with A549; with HeLa; in test [1]; in the test with PSN1; in the test with MDA-MB-231) was greater than 10 µM each time.
In the case of `COC1=C(C)[C@@H]2CC(=O)O[C@@H]3C[C@H]4CC[C@H](O)C(=O)[C@]4(C)[C@@H](C1=O)[C@@]32C`, the 50% inhibitory concentration (IC50) (in the test with A549; in the test on HeLa; in test [1]; with PSN1; in the test with MDA-MB-231) was greater than 10 µM each time.
For `COC1=CC[C@@H]2C[C@H]3OC(=O)C[C@H]4C(C=O)=C(OC)C(=O)[C@H]([C@@]2(C)C1=O)[C@@]34C`, the IC50 (in the test on A549; in the test with HeLa; in test [1]; in the test with PSN1; with MDA-MB-231) was greater than 10 µM throughout.
As for `COC1=C(C)[C@]2(O)CC(=O)O[C@@H]3C[C@H]4CC[C@H](O)C(=O)[C@]4(C)[C@@H](C1=O)[C@@]32C`, the IC50 (in the test on A549; in the test on HeLa; in test [1]; with PSN1; in the test with MDA-MB-231) was greater than 10 µM in each case.
As to `COC1=CC[C@@H]2C[C@H]3OC(=O)C=C4C(C)=C(OC)C(=O)[C@H]([C@@]2(C)C1=O)[C@]43C`, the IC50 (with A549; in the test with HeLa; in test [1]; in the test on PSN1; in the test on MDA-MB-231) was greater than 10 µM in each case.
On to `O=c1[nH]cc(F)c(=O)[nH]1` [FLUOROURACIL], for which the IC50 in the test on A549 was 9 µM; in the test with HeLa it was 6.4 µM; in test [1], 0.4 µM; with PSN1 it was 8.7 µM; with MDA-MB-231 it was 1.1 µM.
Consider `COC1=CC[C@@H]2C[C@H]3OC(=O)C=C4C(CO)=C(OC)C(=O)[C@H]([C@@]2(C)C1=O)[C@]43C`, for which the IC50 (in the test with A549; in the test on HeLa; in test [1]; with PSN1; in the test on MDA-MB-231) was greater than 10 µM each time.
Turning to `COC1=CC[C@@H]2C[C@H]3OC(O)C[C@H]4C(C)=C(OC)C(=O)[C@H]([C@@]2(C)C1=O)[C@@]34C` (stereo not given in full), the IC50 (in the test on A549; in the test on HeLa; in test [1]; with PSN1; with MDA-MB-231) was greater than 10 µM each time.
In the case of `COC1=C(OC)C(=O)[C@@]2(C)[C@H](C1)C[C@H]1OC(=O)C[C@H]3C(C)=C(OC)C(=O)[C@H]2[C@@]13C`, the IC50 (in the test on A549; in the test on HeLa; in test [1]; with PSN1; in the test with MDA-MB-231) was greater than 10 µM throughout.
Regarding `COC1=C(OC)C(=O)[C@@]2(C)[C@H](C1)C[C@H]1OC(=O)C[C@@]3(O)C(C)=C(OC)C(=O)[C@H]2[C@@]13C`, the IC50 (in the test with A549; in the test on HeLa; in test [1]; in the test with PSN1; in the test on MDA-MB-231) was greater than 10 µM throughout.
